An excerpt weighted towards active compounds, which were near 3.9% of everything screened.
HIF activator = HIF pathway transcriptional activation. activation, % at 7.5 µM (by protocol). AID 1910. U2OS HRE-luciferase reporter, luminescence; normalized: DMSO 0%, desferrioxamine 100%. 300,000 compounds, 0.32% hits;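 active = mean activation of at least 10% of the iron chelator positive control signal, with at least half of replicates also reaching 10%; inconclusive = mean and replicate majority disagree about reaching 10%; inactive = mean and most replicates under 10%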
SR-BI DiI inh = blocks mouse SR-BI lipid uptake from DiI-HDL | ldlA[mSR-BI] CHO cells, DiI-HDL uptake fluorescence, 3 h | Q61009 | 320,000 compounds, 0.96% hits | inhibition, % at 12.5 µM;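 active = mean replicate inhibition of at least 70% and a set share of replicates each scoring 70 or more; inconclusive = meets just one of the two criteria; inactive = fails both criteria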;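 also: 0% = median of neutral control wells and 100% = median of positive control wells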
GAA850 FXN act = activators of GAA850 frataxin (FXN) promoter. HEK293 lucGAA850 FXN promoter luciferase reporter, 24 h; percent of 10 µM SAHA response. activation, % at 6 µM. 360,000 compounds, 0.56% hits. AID 540364;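 active = activation above the average of all compounds screened plus 3 SD, cutoff fixed separately per campaign, cut at about 7.5% in these data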;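 also: 0% = DMSO wells and 100% = 10 µM SAHA wells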
ABCB6 inh 2 = human ABCB6 transporter inhibition; K562-ABCB6 porphyrin accumulation, flow cytometry, 1 h; active compounds read low; fluorescence ratio to DMSO, % at 10 µM; 360,000 compounds, 0.19% hits; AID 602162;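 active = fluorescence ratio to DMSO below 75%, the collection mean minus 3 SD; inconclusive = too few cells collected in the well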;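 also: signal is porphyrin accumulated inside mitochondria; 100% equals median channel fluorescence of DMSO control wells; lower ratio means ABCB6 inhibition with less porphyrin fluorescence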
SR-BI uptake up = enhances SR-BI lipid uptake from DiI-HDL. CHO ldlA[mSR-BI] cells, DiI-HDL uptake fluorescence, 3 h; 100 = double the neutral-control signal. activation, % at 12.5 µM. 320,000 compounds, 0.096% hits. AID 504775;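 active = mean replicate activation of at least 60% and every replicate at or above 60%; inconclusive = mean or all-replicate condition met, but not both; inactive = mean below 60% and not all replicates reaching 60%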;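 also: 0% = median plate neutral-control signal and 100% = twice that signal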
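system = CHO ldlA[mSR-BI] cells, LDL receptor-null, SR-BI overexpressing | medium = Ham's F12 with 0.5% BSA, HEPES 25 mM, pH 7.4 | probe or stimulus = DiI-HDL 10 µg/mL | compound dosing = single-point compound dose | incubation = compound exposure 3 h, 37 °C | technique = DiI fluorescence, bottom read | read-out = cell-associated DiI fluorescence as measure of HDL uptake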
AHR activator = activators of human aryl hydrocarbon receptor. P35869. AHR-responsive luciferase reporter cells, luminescence. activation, % at 5 µM. 320,000 compounds, 2.5% hits. AID 2796; in the data active = activation above about 47%;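 also: 0% = vehicle wells and 100% = reference agonist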
Target sequence (P35869 whole entry, looked up): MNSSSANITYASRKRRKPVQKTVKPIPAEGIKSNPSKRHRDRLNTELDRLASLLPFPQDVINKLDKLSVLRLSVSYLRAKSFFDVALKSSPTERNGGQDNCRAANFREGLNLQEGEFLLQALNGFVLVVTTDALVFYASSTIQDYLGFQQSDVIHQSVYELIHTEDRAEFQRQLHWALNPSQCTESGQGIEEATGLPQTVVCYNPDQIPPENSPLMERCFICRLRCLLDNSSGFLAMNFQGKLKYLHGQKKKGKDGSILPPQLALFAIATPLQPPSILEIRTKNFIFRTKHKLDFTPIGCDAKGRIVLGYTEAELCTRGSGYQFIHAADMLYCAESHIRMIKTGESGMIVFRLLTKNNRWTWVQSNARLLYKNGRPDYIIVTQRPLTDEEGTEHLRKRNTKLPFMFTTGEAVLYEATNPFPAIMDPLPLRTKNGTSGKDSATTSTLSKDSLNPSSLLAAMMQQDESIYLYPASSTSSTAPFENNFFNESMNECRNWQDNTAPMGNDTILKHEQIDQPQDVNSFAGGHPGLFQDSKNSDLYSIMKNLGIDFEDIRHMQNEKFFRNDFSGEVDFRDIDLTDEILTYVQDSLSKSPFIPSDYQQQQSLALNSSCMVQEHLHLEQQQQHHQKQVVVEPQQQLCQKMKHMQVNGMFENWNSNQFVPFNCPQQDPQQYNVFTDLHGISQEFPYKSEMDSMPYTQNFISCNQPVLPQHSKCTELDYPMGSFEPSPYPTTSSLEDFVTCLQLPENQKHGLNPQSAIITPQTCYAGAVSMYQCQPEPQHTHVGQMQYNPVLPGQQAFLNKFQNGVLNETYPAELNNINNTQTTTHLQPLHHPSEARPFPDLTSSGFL
Numbers without * were called inactive.

How did COc1ccc(S(=O)(=O)N2CCOCC2)cc1N=Nc1sc(N)nc1-c1ccccc1 do in these assays?
HIF activator: -7; SR-BI DiI inh: 81*; GAA850 FXN act: 1; ABCB6 inh 2: 99; SR-BI uptake up: -81; AHR activator: 7

Results for Cc1cc(NC(=O)c2sc(Nc3ccc(F)cc3)nc2N)no1 ?
HIF activator: 0; SR-BI DiI inh: 34; GAA850 FXN act: -1; ABCB6 inh 2: 92; SR-BI uptake up: -34; AHR activator: 56*

What do the screens show for `CCCc1cc(C(=O)N2CCCC(Cc3cccc(Cl)c3)(C(=O)OCC)C2)n(C)n1` (configuration not stated)?
HIF activator: 1; SR-BI DiI inh: -3; GAA850 FXN act: 3; ABCB6 inh 2: 102; SR-BI uptake up: 3; AHR activator: -1

How did COc1ccc(C(=O)NCC(=O)NCc2cc(=O)n(C)c(=O)n2C)cc1 do in these assays?
HIF activator: 0; SR-BI DiI inh: -5; GAA850 FXN act: -2; ABCB6 inh 2: 100; SR-BI uptake up: 5; AHR activator: 3

What do the screens show for `Cc1cc2nc(-c3cccnc3SCC(=O)NCc3ccco3)[nH]c2cc1C`?
HIF activator: 1; SR-BI DiI inh: 1; GAA850 FXN act: 6; ABCB6 inh 2: 106; SR-BI uptake up: -1; AHR activator: 64*

What do the screens show for `C/C(=N\NC(N)=S)c1ccc(-n2ccnc2)cc1`?
SR-BI DiI inh: 66; GAA850 FXN act: 1; ABCB6 inh 2: 93; SR-BI uptake up: -66; AHR activator: 113*

What do the screens show for `CCCC(=O)NC(c1ccc(C)cc1)c1ccc2cccnc2c1O` (configuration not stated)?
HIF activator: 125*; SR-BI DiI inh: 5; GAA850 FXN act: -10; ABCB6 inh 2: 92; SR-BI uptake up: -5; AHR activator: -2

Results for CCN1CCN(S(=O)(=O)c2ccc(Cl)c(C(=O)Nc3ccccc3N3CCCCC3)c2)CC1 ?
HIF activator: -1; SR-BI DiI inh: -10; GAA850 FXN act: -3; ABCB6 inh 2: 95; SR-BI uptake up: 10; AHR activator: 7

How did O=C(CN1CCOCC1)Nc1c2c(nc3ccccc13)N(Cc1ccccc1)CC2 do in these assays?
HIF activator: 0; SR-BI DiI inh: -22; GAA850 FXN act: -2; ABCB6 inh 2: 92; SR-BI uptake up: 22; AHR activator: 55*

What do the screens show for `C=CCc1c(C)nc(C)nc1N/N=C/c1ccccc1`?
HIF activator: 0; SR-BI DiI inh: 4; GAA850 FXN act: 1; ABCB6 inh 2: 96; SR-BI uptake up: -4; AHR activator: 66*

Results for Cc1ccc(C)c(N2CCN(C(=S)Nc3ccc4nc(N5CCN(C)CC5)cc(C)c4c3)CC2)c1 ?
HIF activator: 0; SR-BI DiI inh: 35; GAA850 FXN act: 0; ABCB6 inh 2: 91; SR-BI uptake up: -35; AHR activator: 8

What do the screens show for `COc1ccc(C(=O)c2oc3ccc(OC)cc3c2NC(C)=O)cc1`?
HIF activator: 0; SR-BI DiI inh: 12; GAA850 FXN act: -1; ABCB6 inh 2: 103; SR-BI uptake up: -12; AHR activator: 19

What do the screens show for `O=C(CCN=C1NS(=O)(=O)c2ccccc21)OCc1cccc(Cl)c1`?
HIF activator: 0; SR-BI DiI inh: 1; GAA850 FXN act: 0; ABCB6 inh 2: 96; SR-BI uptake up: -1; AHR activator: 4

How did CC(=O)NNc1[nH]c2c(c(=O)c1[N+](=O)[O-])c(=O)n(C)c(=O)n2C do in these assays?
HIF activator: 0; SR-BI DiI inh: -68; GAA850 FXN act: 0; ABCB6 inh 2: 102; SR-BI uptake up: 68*; AHR activator: 3

Results for O=C1C(=Cc2ccco2)CCCC1=Cc1ccco1 ?
SR-BI DiI inh: 20; GAA850 FXN act: 12*; ABCB6 inh 2: 142; SR-BI uptake up: -20

What do the screens show for `CSc1nc(C)cc(C)c1S(=O)(=O)c1ccccc1C`?
HIF activator: 0; SR-BI DiI inh: 13; GAA850 FXN act: 2; ABCB6 inh 2: 100; SR-BI uptake up: -13; AHR activator: -3

What do the screens show for `COc1ccccc1N1CCN(C2CCCN(C(=O)C3=NN(C)C(=O)CC3)C2)CC1` (configuration not stated)?
HIF activator: 1; SR-BI DiI inh: 5; GAA850 FXN act: 0; ABCB6 inh 2: 100; SR-BI uptake up: -5; AHR activator: -1

Results for CCOc1ccc(CNC(=O)CCCc2cn(C)c3ccccc23)cc1 ?
HIF activator: -1; SR-BI DiI inh: 85*; GAA850 FXN act: -1; ABCB6 inh 2: 98; SR-BI uptake up: -85

How did O=S(=O)(c1ccc2c(c1)C(=NO)c1cc(S(=O)(=O)N3CCCCC3)ccc1-2)N1CCCCC1 do in these assays?
HIF activator: -6; SR-BI DiI inh: 19; GAA850 FXN act: 2; ABCB6 inh 2: 72*; SR-BI uptake up: -19; AHR activator: -2

Results for CN=C1S/C(=C\c2ccc(N3CCCC3)c(F)c2)C(=O)N1C ?
HIF activator: 2; SR-BI DiI inh: 25; GAA850 FXN act: 6; ABCB6 inh 2: 99; SR-BI uptake up: -25; AHR activator: 30

Results for COc1ccc(-c2ccc(C(=O)Nc3cccc(F)c3)c3occc23)c(C)c1 ?
GAA850 FXN act: -1; ABCB6 inh 2: 136

How did Cc1cc(-n2c(C)cc(C(=O)COc3ccc(Cl)cc3C(N)=O)c2C)no1 do in these assays?
SR-BI DiI inh: 19; GAA850 FXN act: -1; ABCB6 inh 2: 94; SR-BI uptake up: -19; AHR activator: 47*

What do the screens show for `Cc1cccc(N2CCN(C(=O)c3cc4c(=O)n(C)c5ccccc5c4n3C)CC2C)c1` (configuration not stated)?
HIF activator: -1; GAA850 FXN act: -4; ABCB6 inh 2: 94; AHR activator: 68*

Results for O=C(NC1CCC(O)CC1)c1cc(-c2ccc(Cl)cc2)nc2ccccc12 (configuration not stated) ?
SR-BI DiI inh: 77*; GAA850 FXN act: 1; ABCB6 inh 2: 101; SR-BI uptake up: -77; AHR activator: 3

What do the screens show for `CC(C)(CCl)C(=O)Nc1ccc(C(F)(F)F)cc1`?
HIF activator: 0; SR-BI DiI inh: -18; GAA850 FXN act: 2; ABCB6 inh 2: 100; SR-BI uptake up: 18; AHR activator: -1

How did N#Cc1cc(C(=O)c2cc(Cl)ccc2O)cn(-c2ccccc2)c1=O do in these assays?
HIF activator: 0; SR-BI DiI inh: -76; GAA850 FXN act: 2; ABCB6 inh 2: 102; SR-BI uptake up: 76*; AHR activator: 1

Results for COc1ccccc1NC(=O)c1ccccc1NC(=O)c1cc(Cl)ccc1NC(=O)c1ccco1 ?
HIF activator: 0; SR-BI DiI inh: 45; GAA850 FXN act: -2; ABCB6 inh 2: 99; SR-BI uptake up: -45; AHR activator: 41

What do the screens show for `COC(=O)c1ccc(NC(=O)CSc2nc3ccccc3c(=O)[nH]2)cc1`?
HIF activator: 0; SR-BI DiI inh: 8; GAA850 FXN act: 1; ABCB6 inh 2: 97; SR-BI uptake up: -8; AHR activator: 4
